Screens as filed in PubChem BioAssay.
Only some compounds are listed: those with a hit (about 1.8% of all), similar ones and a draw of the others.
CHRM4 antagonist: CHRM4 antagonism in calcium assay; P08173; CHO-hM4 cells, ACh EC80, Fluo-8 calcium fluorescence; inhibition, % at 3 µM; hit rate 0.73% among 360,000; AID 624125;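 active means inhibition above its plate's cutoff, the mean inhibition of sample wells plus 3 SD, cut at about 27% in these data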;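 further: 0% = acetylcholine EC80 with DMSO and 100% = DMSO without agonist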
Target sequence (P08173 whole entry, looked up): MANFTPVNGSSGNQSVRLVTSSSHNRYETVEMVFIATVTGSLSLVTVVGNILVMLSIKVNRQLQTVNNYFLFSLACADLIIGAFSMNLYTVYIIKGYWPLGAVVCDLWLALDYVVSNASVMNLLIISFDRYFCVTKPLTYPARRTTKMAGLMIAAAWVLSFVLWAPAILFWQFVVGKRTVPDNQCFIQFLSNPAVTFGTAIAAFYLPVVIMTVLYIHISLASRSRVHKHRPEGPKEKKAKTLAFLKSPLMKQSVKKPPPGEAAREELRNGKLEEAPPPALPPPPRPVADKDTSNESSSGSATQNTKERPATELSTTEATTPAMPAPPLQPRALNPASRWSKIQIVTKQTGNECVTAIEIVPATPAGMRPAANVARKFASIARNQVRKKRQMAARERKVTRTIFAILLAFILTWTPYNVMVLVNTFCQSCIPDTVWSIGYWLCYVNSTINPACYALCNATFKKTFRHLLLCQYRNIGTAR
CHRM4 agonist: agonists of human muscarinic M4 receptor (CHRM4); AID 624127; CHO-K1 hM4/Gqi5, Fluo-8 calcium fluorescence; vehicle 0%, full acetylcholine response 100%; P08173; activation, % at 3 µM; hit rate 0.14% among 360,000;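 active means activation above the run mean over all test wells plus 3 SD, cut at about 32% in these data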;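 further: peak over basal fluorescence ratio per well then scaled between controls; 0% = DMSO wells and 100% = acetylcholine at EC100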
CHRM5 agonist: CHRM5 agonism in calcium assay. P08912. CHO-K1 hM5 cells, Fluo-8 calcium fluorescence; 0% DMSO wells, 100% maximal acetylcholine response. activation, % at 3 µM. hit rate 0.19% among 360,000;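 active means activation above the run's mean over test compounds plus 3 SD, cut at about 23% in these data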;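 further: signal is peak over basal fluorescence ratio across the kinetic read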
M4 PAM: potentiates acetylcholine response at human M4 receptor; CHO-K1 hM4/Gqi5, Fluo-8 calcium fluorescence, ACh EC20; 0% = ACh EC20, 100% = maximal ACh; activation, % at 3 µM; hit rate 0.4% among 360,000; AID 624126;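 active means activation above its plate's cutoff, the mean activation of sample wells plus 3 SD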
CHRM5 antagonist: blocks acetylcholine activation of human M5 receptor; AID 624040; inhibition, % at 3 µM; hit rate 0.59% among 360,000; CHO-hM5 cells, Fluo-8 calcium fluorescence, ACh EC80; P08912;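 active means inhibition above a per-plate cutoff, the mean of that plate's test compounds plus 3 SD, cut at about 27% in these data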;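 further: 0% = acetylcholine EC80 with DMSO and 100% = DMSO without agonist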
M5 PAM: positive allosteric modulators of human muscarinic M5 receptor | hit rate 0.3% among 360,000 | activation, % at 3 µM | P08912 | CHO-K1 hM5, Fluo-8 calcium, ACh EC20 PAM; 0% = ACh EC20, 100% = ACh EC100;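 active means activation above the run cutoff, the mean activation of all test compounds plus 3 SD, cut at about 18% in these data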
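system = human M5 receptor in CHO-K1 cells | reagent = EC20 acetylcholine as agonist stimulus | compound dosing = single-point, 3 µM nominal | incubation = Fluo-8 loading 80 min at 37 °C plus 30 min room temperature | detection = Fluo-8 calcium dye fluorescence, kinetic read | benchmarks = low control EC20 acetylcholine (0%), high control EC100 acetylcholine (100%)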
The depositor's hits bear a star.

SMILES	CHRM4 antagonist	CHRM4 agonist	CHRM5 agonist	M4 PAM	CHRM5 antagonist	M5 PAM
COc1ccc(C2CC3(CC(C)(C)NC(=S)N3)Oc3cc(O)cc(C)c32)cc1 (centres undefined)	-6	2	0	-3	10	-7
O=Cc1cn(CC(=O)Nc2ccc3c(c2)OCO3)c2ccccc12	22	22	7	-20	27*	-20
Cc1ccc(S(=O)(=O)Nc2ccccc2C(=O)Nc2nc(-c3ccc(F)cc3)cs2)cc1	21	12	6	-24	38*	-18
Cc1cc(=O)oc2cc(OC(=O)C3CCN(C(=O)c4ccc(F)cc4)CC3)ccc12	-1	-1	1	0	6	4
COC(=O)CCCn1cc(CN(C)C2CN(Cc3cn(CCCC(=O)OC)nn3)S(=O)(=O)C2)nn1 (centres undefined)	1	1	3	4	12	-8
Cc1ccccc1-c1nc(NCCN(C)C)nc2ccsc12	56*	1	-4	-13	56*	-20
CCC(C(=O)NCCC(C)C)n1ccc2cc(S(=O)(=O)N3CCCCC3)ccc21 (centres undefined)	11	18	0	-14	34*	-12
O=C(CNC1CCCCC1)N1CCc2ccccc2C1	30*	1	-1	1	18	-3
CCCCOc1ccc(Br)cc1CSC(=N)N	26*	10	1	-10	40*	-18
COc1ccc(NS(=O)(=O)c2ccc(NC(=S)NCC3CCCO3)cc2)cc1 (centres undefined)	7	12	3	-8	27*	-9
Cc1cccn2c(=O)nc(SCC(=O)c3ccccc3)nc12	-3	1	5	12	-4	2
CCN(c1ccc(C)cc1C)S(=O)(=O)c1nnc(NC(=O)c2ccco2)s1	-23	6	-3	1	-5	0
O=C1CCC(C(=O)N2CCCCO2)CN1Cc1cccc(F)c1 (centres undefined)	-4	0	-2	1	4	0
Fc1ccccc1CN1CCCCCCC1	-2	0	-4	1	-6	2
COc1ccc([C@@H]2CC=C(C(=O)O)[C@H](c3ccccc3F)N2S(=O)(=O)c2ccccc2C)cc1	1	0	4	-1	-5	20*
Cc1ccc(C(=O)N[C@H](C(=O)NC2CCCCC2)C(C)C)cc1	9	-1	0	-2	-3	5
Cc1cccc(C)c1NC(=O)C(c1ccc(C#N)cc1)n1c(=O)c(-c2ccco2)nc2ccccc21 (centres undefined)	-7	1	1	0	-6	4
O=C(C1CCCCC1)N1CCN=C1SCc1cccnc1	-5	1	1	-2	0	-3
COc1ccc(C(C(=O)NC2CCCC2)N(Cc2cccnc2)C(=O)c2snc(C(N)=O)c2N)cc1OC (centres undefined)	-6	0	1	4	-3	7
COc1ccc(-c2nc(CS(=O)(=O)CC(=O)NCCCN3CCOCC3)c(C)o2)cc1	-6	0	-1	1	-9	7
Cc1cccc(NC(=O)CN(C)C(=O)c2ccc3ccccc3n2)c1C	-5	3	-2	1	-4	1
Cc1cc(=O)oc2cc(OC(=O)c3ccccc3)ccc12	3	1	0	3	7	-1
CCOC1=C2[C@@H](CN(S(=O)(=O)c3ccccc3C)[C@H]2c2ccc(Cl)cc2)[C@H]2C(=O)NC(=O)[C@H]2C1	43*	2	2	-14	-6	8
COc1ccc(OC)c(CCNC(=O)c2ccc3c(c2)N(Cc2ccc(F)cc2)CCS3)c1	8	0	-5	-4	17	-7
Cc1cnc(NC(=O)CSc2nnc(-c3ccncc3)n2C2CCCCC2)s1	-5	1	-1	33*	-10	1
SMILES	CHRM4 antagonist	CHRM4 agonist	CHRM5 agonist	M4 PAM	CHRM5 antagonist	M5 PAM
CCc1ccc(N/C(SCc2cccc(F)c2)=C(/C#N)C(=O)NCc2ccco2)cc1	5	1	0	-6	7	-1
COc1ccc(CCN(C)C(=O)CN2C(=O)NC3(CCCc4ccccc43)C2=O)cc1OC (centres undefined)	-29	2	0	27*	2	-7
CCCCN(C)C(=O)c1ccc(CS(=O)(=O)c2ccccc2C)o1	-13	3	0	18*	-3	2
O=[N+]([O-])c1ccc(C=CC=Cc2ccccc2)cc1	4	1	1	6	8	-2
CCc1nc2ccc(C(=O)Nc3ccc4c(c3)OCC(=O)N4)cn2c1N(C)Cc1nccn1C	-4	1	-8	3	11	1
COc1ccccc1NC(=O)Cc1nnc(SCC(=O)NC2CCCCC2C)n1C (centres undefined)	3	2	-3	-2	31*	-8
Cc1nccc(-c2cccc(NC(=O)Nc3ccc(Cl)cc3)c2)n1	9	20	8	-37	28*	-30
COc1ccc(S(=O)(=O)N2CCCCCC2)cc1C(=O)NCc1ccco1	-9	3	0	-2	9	-3
Fc1ccc(-c2[nH]ncc2CN2CCN(c3ccc(F)cc3)CC2)cc1	2	9	31*	-4	5	2
O=C(NC1CCCC1)c1ccc2c(c1)N(Cc1ccccc1)CCS2	-14	3	-1	2	-15	18*
O=C(NCCc1c[nH]c2ccccc12)OCCCCOC(=O)NCCc1c[nH]c2ccccc12	32*	20	5	-10	10	-24
C=C(C)Cn1c2ccc(NC(=O)NCCc3ccccc3)cc2c(=O)n1C	-2	1	1	2	2	2
COc1ccccc1C(=O)COC(=O)c1ccccc1O	-6	2	-4	6	33*	-13
COCC(=O)N(C)C[C@H]1N[C@@](C)(C(=O)OC)[C@H]2C(=O)N(C)C(=O)[C@@H]12	-8	0	1	6	10	0
CS(=O)(=O)c1ccc(CNC(=O)C2(C(F)(F)F)C/C(=C\Cc3ccccc3)CCCO2)cc1 (centres undefined)	-9	1	-5	12	5	-4
Cc1cc(C)cc(NS(=O)(=O)c2c(C)[nH]c(=O)[nH]c2=O)c1	-10	1	-4	4	-4	1
CC(C)(C)OC(=O)NCc1ccc(CNC(=O)c2[nH]cnc2C(=O)NCC(=O)OCc2ccccc2)cc1	38*	30	11	-14	4	-36
O=C(c1ccccc1)c1ccc2nc(-c3ccc(NC(=O)c4ccccc4Br)cc3)[nH]c2c1	28*	7	1	-22	12	-11
O=C(O)/C=C/C(=O)NCc1ccccc1	6	0	-1	6	-2	0
